In ChEMBL document CHEMBL1765045, “Fine-tuning the selectivity of aldosterone synthase inhibitors: structure-activity and structure-selectivity insights from studies of heteroaryl substituted 1,2,5,6-tetrahydropyrrolo[3,2,1-ij]quinolin-4-one derivatives” (J Med Chem, 2011) one finds Ratio IC50 and inhibition data, which are given here for two compounds.

The structures appear in SMILES notation.

For one series, the species on record is Homo sapiens. Nature of the series: Selectivity ratio of IC50 for human CYP11B1 to IC50 for human CYP11B2. A digest of the protocol: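 Ratio of IC50 values from V79 MZh cell assays for human CYP11B1 and CYP11B2, IC50 CYP11B1/IC50 CYP11B2. Both assays used [4-14C]-11-deoxycorticosterone, 100 nM, inhibitor at ≥3 concentrations and HPTLC/phosphoimager readout of conversion.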

A further series concerns the target T1, aromatase (CYP19) (Homo sapiens, UniProt P11511).
T1 sequence (P11511 whole entry): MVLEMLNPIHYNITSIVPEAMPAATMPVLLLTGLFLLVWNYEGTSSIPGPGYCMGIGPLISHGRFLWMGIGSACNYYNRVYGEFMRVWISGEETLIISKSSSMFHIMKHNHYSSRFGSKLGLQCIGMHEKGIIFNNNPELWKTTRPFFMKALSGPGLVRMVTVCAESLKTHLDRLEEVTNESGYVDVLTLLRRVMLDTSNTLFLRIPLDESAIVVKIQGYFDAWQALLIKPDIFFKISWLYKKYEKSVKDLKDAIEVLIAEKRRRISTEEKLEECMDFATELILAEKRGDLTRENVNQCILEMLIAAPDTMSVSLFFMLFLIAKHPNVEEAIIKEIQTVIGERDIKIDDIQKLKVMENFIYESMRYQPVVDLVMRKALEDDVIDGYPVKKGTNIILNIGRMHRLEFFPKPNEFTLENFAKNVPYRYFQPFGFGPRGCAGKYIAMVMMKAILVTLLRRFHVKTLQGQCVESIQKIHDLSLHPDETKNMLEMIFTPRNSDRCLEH
Nature of the series: Inhibition of aromatase at 0.5 uM. A digest of the protocol: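 Human placental microsomes as CYP19 source, [1β-3H]androstenedione substrate at 500 nM, inhibitor at 500 nM. Modified Thompson–Siiteri method, with fadrozole as reference.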

The next series addresses T2, CYP1A2 (Homo sapiens, UniProt P05177).
T2 sequence (P05177 whole entry): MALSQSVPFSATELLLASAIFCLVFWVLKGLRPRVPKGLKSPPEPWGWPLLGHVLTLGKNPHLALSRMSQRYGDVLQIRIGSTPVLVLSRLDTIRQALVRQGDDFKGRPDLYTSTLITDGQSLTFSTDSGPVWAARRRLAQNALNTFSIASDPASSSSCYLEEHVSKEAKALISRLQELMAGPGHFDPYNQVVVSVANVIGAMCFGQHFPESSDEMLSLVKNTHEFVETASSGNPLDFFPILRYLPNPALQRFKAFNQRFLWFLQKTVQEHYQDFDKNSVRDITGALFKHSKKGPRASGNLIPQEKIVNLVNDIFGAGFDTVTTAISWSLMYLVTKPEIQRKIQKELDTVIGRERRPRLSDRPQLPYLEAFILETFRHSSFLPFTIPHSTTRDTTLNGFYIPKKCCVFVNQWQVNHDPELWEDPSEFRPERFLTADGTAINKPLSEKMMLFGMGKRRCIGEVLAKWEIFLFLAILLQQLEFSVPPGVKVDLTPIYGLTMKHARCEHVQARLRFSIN
Nature of the series: Inhibition of CYP1A2 at 1 uM. It counts as ADME. In outline: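 Recombinant human CYP1A2, 2B6, 2C9, 2C19, 2D6 or 3A4 in baculovirus-infected insect microsomes (Supersomes), run per manufacturer's protocol. Inhibitor at 1 and 10 μM; percent inhibition is the mean of two experiments.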

Consider `O=C1CCc2cc(-c3cccnc3)cc3c2N1CC3`, for which the Ratio IC50 in the series filed under Homo sapiens is 650.
`O=C1CCc2cc(-c3cccnc3)cc3c2N1CCC3` returned an inhibition at 0.5 µM on aromatase (CYP19) of 69%. Further, the inhibition at 1 µM against CYP1A2 was found to be 41%.
